Reference: ChEMBL document CHEMBL4819036, “Hepatoprotective Glucosyloxybenzyl 2-Hydroxy-2-isobutylsuccinates from Pleione yunnanensis” (2021)

Assays:
[1] = system: HepG2; assay: Hepatoprotective activity against APAP-induced toxicity in human HepG2 cells assessed as cell survival rate at 10 uM after 48 hrs by MTT assay (reference value: 23 %); assay type: functional
[2] = system: L02; assay: Hepatoprotective activity against D-GalN-induced toxicity in human HL-7702 cells assessed as cell survival rate at 10 uM preincubated for 48 hrs followed by D-GalN stimulation for 8 hrs by MTT assay (reference value: 33 %); assay type: functional; details: time 56 hrs
Procedure, shortened: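 Normal human HL-7702 hepatocytes were injured with D-galactosamine at 60 mM, with test compounds at 10 μM. Viability was measured by the MTT method as OD, and survival rate was expressed as a percentage of untreated control cells. Bicyclol at 10 μM served as the positive control. Statistics compared treated cells with the D-GalN model group.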

Row | SMILES | Activity [1] [%] | Activity [2] [%]
1 | CC(=O)OC[C@H]1O[C@@H](O[C@@](CC(=O)OCc2ccc(O[C@@H]3O[C@H](CO)[C@@H](O)[C@H](O)[C@H]3O)cc2)(CC(C)C)C(=O)OCc2ccc(O[C@@H]3O[C@H](CO)[C@@H](O)[C@H](O)[C@H]3O)cc2)[C@H](O)[C@@H](O)[C@@H]1O | 14 | 39
2 | CC(C)C[C@@](O)(CC(=O)OCc1ccc(O[C@@H]2O[C@H](CO)[C@@H](O)[C@H](O)[C@H]2O)cc1)C(=O)OCc1ccc(O[C@@H]2O[C@H](CO[C@@H]3O[C@H](CO)[C@@H](O)[C@H](O)[C@H]3O)[C@@H](O)[C@H](O)[C@H]2O)cc1 | 39 | 36
3 | COC(=O)C[C@](O)(CC(C)C)C(=O)OCc1ccc(O[C@@H]2O[C@H](CO)[C@@H](O)[C@H](O)[C@H]2O)cc1 | 28 | 64
4 | CC(C)C[C@](CC(=O)O)(O[C@@H]1O[C@H](CO)[C@@H](O)[C@H](O)[C@H]1O)C(=O)OCc1ccc(O[C@@H]2O[C@H](CO)[C@@H](O)[C@H](O)[C@H]2O)cc1 | 27 | –
5 | CC(C)C[C@@](O)(CC(=O)O)C(=O)OCc1ccc(O[C@@H]2O[C@H](CO)[C@@H](O)[C@H](O)[C@H]2O)cc1 | 28 | –
6 | CC(C)C[C@](CC(=O)OCc1ccc(O[C@@H]2O[C@H](CO)[C@@H](O)[C@H](O)[C@H]2O)cc1)(O[C@@H]1O[C@H](CO)[C@@H](O)[C@H](O)[C@H]1OC(=O)/C=C/c1ccc(O)cc1)C(=O)OCc1ccc(O[C@@H]2O[C@H](CO)[C@@H](O)[C@H](O)[C@H]2O)cc1 | 23 | 52
7 | CC(C)C[C@](CC(=O)OCc1ccc(O[C@@H]2O[C@H](CO)[C@@H](O)[C@H](O)[C@H]2O)cc1)(O[C@@H]1O[C@H](CO)[C@@H](O)[C@H](O)[C@H]1OC(=O)/C=C\c1ccc(O)cc1)C(=O)OCc1ccc(O[C@@H]2O[C@H](CO)[C@@H](O)[C@H](O)[C@H]2O)cc1 | 21 | 39
8 | CC(C)C[C@@](O)(CC(=O)OCc1ccc(O[C@@H]2O[C@H](CO)[C@@H](O)[C@H](O)[C@H]2O)cc1)C(=O)OCc1ccc(O[C@@H]2O[C@H](CO)[C@@H](O)[C@H](O)[C@H]2O)cc1 | 23 | –
9 | CC(C)C[C@@](O)(CC(=O)OCc1ccc(O[C@@H]2O[C@H](CO)[C@@H](O)[C@H](O)[C@H]2O)cc1)C(=O)OCc1ccc(O[C@@H]2O[C@H](COCc3ccc(O)cc3)[C@@H](O)[C@H](O)[C@H]2O)cc1 | 28 | 55
10 | CC(C)C[C@](CC(=O)OCc1ccc(O[C@@H]2O[C@H](CO)[C@@H](O)[C@H](O)[C@H]2O)cc1)(O[C@@H]1O[C@H](CO)[C@@H](O)[C@H](O)[C@H]1O)C(=O)OCc1ccc(O[C@@H]2O[C@H](CO)[C@@H](O)[C@H](O)[C@H]2O)cc1 | 35 | –
11 | CC(C)C[C@](CC(=O)OCc1ccc(O[C@@H]2O[C@H](COCc3ccc(O)cc3)[C@@H](O)[C@H](O)[C@H]2O)cc1)(O[C@@H]1O[C@H](CO)[C@@H](O)[C@H](O)[C@H]1O)C(=O)OCc1ccc(O[C@@H]2O[C@H](CO)[C@@H](O)[C@H](O)[C@H]2O)cc1 | 32 | 39
12 | CC(C)C[C@@](O)(CC(=O)OCc1ccc(O[C@@H]2O[C@H](CO)[C@@H](O)[C@H](O)[C@H]2O)cc1)C(=O)OCc1ccc(O[C@@H]2O[C@H](CO)[C@@H](O)[C@H](O)[C@H]2OCc2ccc(O)cc2)cc1 | 19 | 49
13 | CC(C)C[C@](CC(=O)OCc1ccc(O[C@@H]2O[C@H](CO)[C@@H](O)[C@H](O)[C@H]2O)cc1)(O[C@@H]1O[C@H](CO)[C@@H](O)[C@H](O)[C@H]1OC(=O)/C=C/c1ccc(O[C@@H]2O[C@H](CO)[C@@H](O)[C@H](O)[C@H]2O)cc1)C(=O)OCc1ccc(O[C@@H]2O[C@H](CO)[C@@H](O)[C@H](O)[C@H]2O)cc1 | 25 | 43
14 | CC(C)C[C@](O)(C(=O)OCc1ccc(O[C@@H]2O[C@H](CO)[C@@H](O)[C@H](O)[C@H]2O)cc1)[C@H](O)C(=O)OCc1ccc(O[C@@H]2O[C@H](CO)[C@@H](O)[C@H](O)[C@H]2O)cc1 | 23 | –
15 | CC(C)C[C@@](O)(CC(=O)OCc1ccc(O[C@@H]2O[C@H](COCc3ccc(O)cc3)[C@@H](O)[C@H](O)[C@H]2O)cc1)C(=O)OCc1ccc(O[C@@H]2O[C@H](CO)[C@@H](O)[C@H](O)[C@H]2O)cc1 | 27 | 60
16 | CC(C)C[C@](CC(=O)OCc1ccc(O[C@@H]2O[C@H](CO)[C@@H](O)[C@H](O)[C@H]2O)cc1)(O[C@@H]1O[C@H](CO)[C@@H](O)[C@H](O)[C@H]1OC(=O)/C=C\c1ccc(O[C@@H]2O[C@H](CO)[C@@H](O)[C@H](O)[C@H]2O)cc1)C(=O)OCc1ccc(O[C@@H]2O[C@H](CO)[C@@H](O)[C@H](O)[C@H]2O)cc1 | 17 | 38
17 | COC(=O)c1cc(OC)c2c(c1-c1c(CO)cc(OC)c3c1OCO3)OCO2 [BICYCLOL] | 32 | 47
18 | CC(C)C[C@@](O)(CC(=O)OCc1ccc(O[C@@H]2O[C@H](CO[C@@H]3O[C@H](CO)[C@@H](O)[C@H](O)[C@H]3O)[C@@H](O)[C@H](O)[C@H]2O)cc1)C(=O)OCc1ccc(O[C@@H]2O[C@H](CO)[C@@H](O)[C@H](O)[C@H]2O)cc1 | 28 | 38
